From PubChem
Hits are enriched below; roughly 2.9% of the tested compounds scored in any of these assays.
SIAE primary: inhibitors of human sialic acid acetylesterase SIAE | inhibition, % at 9.66 µM | Q9HAT2 | AID 1053197 | 370,000 compounds, 0.69% hits | SIAE FP-Rh probe binding, fluorescence polarization;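 active = inhibition above a cutoff: mean of compounds within the control limits plus 3 SD of those, cut at about 17% in these data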;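 also: 0% = plate median of compound wells and 100% = probe without SIAE protein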
ATG4B inhibitor: inhibitors of human ATG4B cysteine protease; inhibition, % at 8.33 µM; ATG4B cleavage of LC3-PLA2, NBD-HPC fluorescence, 1 h; Q9Y4P1; 340,000 compounds, 0.51% hits; in the data active = inhibition above about 40%
PRMT1 inh: PRMT1 (human) inhibition, primary screen. 370,000 compounds, 1.3% hits. recombinant PRMT1, activity-based probe fluorescence polarization. inhibition, % at 2.79 µM. AID 652257;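 active = inhibition above about 21% made by adding two undisclosed values, limit read from the data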
TCR-CD3 inh: blocks the human TCR-CD3 interaction. inhibition, % at 9.4 µM. 360,000 compounds, 0.37% hits. TAMRA-labeled TCR probe fluorescence, biochemical; in the data active = inhibition above about 19%;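 also: recombinant mutant TCR 2C K166C tagged with TAMRA read by polarization; 0% = receptor in buffer alone and 100% = receptor with positive control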
HTRA1 inh: HTRA1 (human) protease inhibition | AID 504803 | recombinant HTRA1, FP-rhodamine activity-based probe, fluorescence polarization | inhibition, % at 5.96 µM | 340,000 compounds, 0.5% hits; in the data active = inhibition above about 36%;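 also: 0% = enzyme with DMSO and 100% = wells lacking enzyme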
mABHD4 FP: inhibits mouse alpha/beta hydrolase domain 4; Q8VD66; purified mABHD4, FP-Rh probe fluorescence polarization; inhibition, % at 8.92 µM; 370,000 compounds, 0.54% hits; AID 720543;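 active = inhibition exceeding the mean over every tested compound plus 3 SD, cut at about 30% in these data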;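 also: 0% = plate median of compound wells and 100% = S159A mutant with DMSO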
Target sequence (Q8VD66 whole entry, looked up, the tested form may be a part): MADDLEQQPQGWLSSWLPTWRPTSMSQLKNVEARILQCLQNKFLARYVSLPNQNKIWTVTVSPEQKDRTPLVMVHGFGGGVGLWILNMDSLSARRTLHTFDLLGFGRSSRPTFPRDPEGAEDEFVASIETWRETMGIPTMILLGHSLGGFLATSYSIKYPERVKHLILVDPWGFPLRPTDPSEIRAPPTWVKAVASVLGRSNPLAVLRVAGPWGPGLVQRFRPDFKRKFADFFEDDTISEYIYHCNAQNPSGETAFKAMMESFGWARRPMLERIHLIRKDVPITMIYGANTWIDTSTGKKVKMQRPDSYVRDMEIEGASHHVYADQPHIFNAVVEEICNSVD
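Test system: mABHD4 protein | Buffer or medium: HEPES pH 7.0 buffer, 150 mM NaCl, 0.01% Pluronic F-127 | Probe or stimulus: FP-Rh fluorescent activity-based probe, added after compound pre-incubation | Timing: Pre-incubation 45 min, probe exposure 60 min, at 25 °C | Technique: Fluorescence polarization, excitation 525 nm, emission 598 nm, BODIPY TMR filters | Repeats: Single well per compound (singlicate)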
mABHD4 conf: ABHD4 (mouse) inhibition, FP confirmation. shares compounds with mABHD4 FP. purified mABHD4, FP-Rh probe fluorescence polarization. inhibition, % at 8.92 µM. 1,800 compounds, 55% hits. AID 720658;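 active = mean inhibition across replicates above the hit cutoff set in the primary screen, cut at about 30% in these data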;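 also: 0% = wild-type ABHD4 with DMSO and 100% = catalytically dead S159A mutant with DMSO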
The depositor's hits bear a star; / = not tested or not shown.

SMILES | SIAE primary | ATG4B inhibitor | PRMT1 inh | TCR-CD3 inh | HTRA1 inh | mABHD4 FP | mABHD4 conf
O=C(N/N=C1\C/C(=N\NC(=O)c2ccncc2)c2ccccc21)c1ccncc1 | 7 | -12 | 6 | -5 | 29 | 39* | 29
CN(C)c1ccc(O)c2c1CC1CC3[C@@H](N(C)C)C(=O)C(C(N)=O)C(=O)[C@]3(O)C(=O)C1C2=O (some centres not stated) | 10 | -7 | 11 | 5 | 28 | 61* | -4
S=C(NCc1ccc(Cl)cc1)Nc1ccccc1Cl | 6 | 10 | 2 | 2 | -3 | -9 | /
O=C(c1ccco1)n1nc(NCc2ccccc2)nc1NCc1ccccc1 | -5 | 27 | -2 | 4 | -18 | -5 | /
Cc1cc(C)cc(Nc2cc(=O)n(C3CCCCC3)c(=O)[nH]2)c1 | -5 | 25 | -5 | 7 | -2 | 2 | /
O=C(O)c1ccc(N/N=C/c2cn(Cc3ccc(F)cc3)c3ccccc23)cc1 | 10 | 14 | 18 | 6 | -2 | 50* | 55*
COc1ccccc1[C@@H]1C(c2ccccc2)=NN(c2ccc(Br)cc2)[C@H]1C(=O)N1CCOC1=O | -6 | -2 | -3 | 1 | -14 | 49* | -2
CC(=O)Nc1ccc(/C=N\NC(=O)c2cccc(S(=O)(=O)N(C)C)c2)cc1 | -3 | / | 0 | / | / | 3 | /
Cc1cc(C(=O)O)ccc1-c1ccc(/C=C2\NC(=O)N(Cc3ccc(F)cc3)C2=O)o1 | 4 | -1 | 5 | 5 | 2 | 30* | 78*
COc1ccc(NC(=O)C(c2cc3c(cc2[N+](=O)[O-])OCO3)N(C)C)cc1 (configuration not stated) | 7 | -6 | 0 | 15 | 10 | 70* | -2
CC(C)C1Nc2ccc(C(=O)O)cc2C2C=CCC21 (configuration not stated) | 3 | 15 | 17 | 0 | 24 | 45* | 38*
CN(C)c1cccc(-c2cnc(N3CCC(C(N)=O)CC3)nc2)c1 | 6 | / | 4 | / | / | 6 | /
Cc1ccc(CNC(=O)c2ccc3c(=O)[nH]c4c(C(=O)NCC5CCCO5)sc(=S)n4c3c2)cc1 (configuration not stated) | 10 | 21 | 3 | 6 | 10 | 33* | 41*
O=C(Nc1ccc(F)cc1)OCCN1C(=O)CCC12CCC(c1ccc(Cl)cc1)CC2 (configuration not stated) | 9 | / | -3 | / | / | -2 | /
Cc1nc(NC(=O)COc2ccccc2)sc1C(=O)Nc1ccccc1 | 0 | -5 | 3 | -3 | -32 | 49* | 50*
O=C(OC1CC2CCC(C1)[N+]21CCCC1)C(O)(c1ccccc1)c1ccccc1 (configuration not stated) | 3 | / | -6 | / | / | -6 | /
O=C(Cc1ccc(S(=O)(=O)N2CCOCC2)s1)Nc1ccc2c(c1)CCC2 | -7 | -11 | 1 | -5 | -14 | -14 | /
C/C(=N\NC(=O)c1ccccc1)c1ccc(N2CCOCC2)cc1 | 10 | -14 | 0 | 8 | 0 | 71* | -13
COc1ccc(-c2csc(NS(=O)(=O)c3ccc([N+](=O)[O-])cc3)n2)cc1 | 7 | 15 | 1 | 2 | 4 | 37* | 34*
NC(N)=N/N=C(\N=Nc1ccccc1)c1ccc(Cl)cc1 | 2 | -4 | -8 | -4 | 29 | 44* | 55*
Cc1cc2ccccn2c1C(=O)c1ccc(NN)c([N+](=O)[O-])c1 | 8 | -1 | 14 | -2 | -1 | 33* | 17
Nc1ccc2ccc(N)cc2c1 | 8 | / | 1 | -4 | / | 35* | 1
COc1cc(Cl)ccc1OCc1cc(C(=O)N2C[C@]3(C)C[C@H]2CC(C)(C)C3)no1 | -7 | 9 | 1 | 7 | -24 | 32* | 27
O=C1CN(c2ccccc2F)C(=O)CN1c1ccccc1F | 2 | -24 | -1 | -1 | 4 | 9 | /
CC(=O)c1cccc(NC(=O)/C(=C\c2ccco2)NC(=O)c2cccs2)c1 | -2 | -4 | 19 | 2 | -1 | 8 | /
SMILES | SIAE primary | ATG4B inhibitor | PRMT1 inh | TCR-CD3 inh | HTRA1 inh | mABHD4 FP | mABHD4 conf
Cc1sc(NC(=S)NC(=O)c2ccccc2)c(C#N)c1C | 1 | -3 | 18 | -7 | -9 | -3 | /
Cc1ccccc1NC(=O)OC1CCC12CCCCC2 (configuration not stated) | 2 | / | 5 | / | / | 3 | /
O=C(CC1S/C(=N/N=C/c2cccs2)NC1=O)Nc1ccc(Cl)cc1 (configuration not stated) | -14 | 22 | -1 | 0 | 3 | -5 | /
O=C(CNc1ccc2ccccc2c1)N/N=C/c1ccc(C(=O)O)cc1 | 0 | 1 | 18 | -1 | 3 | 17 | /
Cc1onc(-c2c(Cl)cccc2Cl)c1C(=O)OCC(=O)c1ccccc1 | -4 | 1 | 6 | 0 | -13 | -17 | /
CCC(C)C(=O)Nc1nc(C)c(-c2csc(Nc3cc(OC)ccc3OC)n2)s1 (configuration not stated) | 13 | -18 | 3 | -1 | 15 | 38* | 62*
O=[N+]([O-])c1ccc(/C=N/Nc2nc(N3CCCCC3)nc(N3CCCCC3)n2)o1 | -1 | 1 | 2 | 4 | 5 | 54* | 55*
CCOC(=O)CSc1nc(Nc2ccc3c(c2)OCO3)c2ccccc2n1 | 9 | 11 | -3 | -1 | -8 | 40* | 32*
CCCCNC(=O)O[C@H]1CC[C@@]23CCCN2C(=O)CCC[C@H]3[C@H]1C | 5 | / | -2 | / | / | 4 | /
CC(C)(N[C@@H](Cc1c[nH]c2ccccc12)C(=O)NCCCc1ccccc1)C(=O)NCc1ccccc1 | 1 | / | -3 | / | / | -5 | /
COC(=O)[C@]12CCCCC=C1N(Cc1ccc(OC)cc1)C(=O)[C@@H]2CC(=O)N1CCOCC1 | -7 | / | 0 | / | / | 7 | /
COc1ccc(CCNC(=O)CC2SC(=NCc3ccccc3)NC2=O)cc1 (configuration not stated) | 6 | -13 | 2 | 4 | -1 | 5 | /
COCCNC(=O)C1Nc2ccc(C(F)(F)F)cc2C2C=CCC12 (configuration not stated) | 8 | -1 | 9 | -4 | 30 | 33* | 0
C=CCc1cccc2cc(C(=O)NCCOC)c(=O)oc12 | -6 | 1 | 5 | -9 | -2 | 9 | /
CCOc1ccc(-n2c(SCC(=O)Nc3ccc4cn[nH]c4c3)nnc2-c2ccc(C(C)(C)C)cc2)cc1 | 1 | / | 2 | / | / | -13 | /
